The text below walks through data of ChEMBL document CHEMBL4190262, “Tuning of β-glucosidase and α-galactosidase inhibition by generation and in situ screening of a library of pyrrolidine-triazole hybrid molecules” (Eur J Med Chem, 2017).

One experiment is filed under the species Bos taurus. Put plainly: Inhibition of bovine kidney alpha-L-fucosidase at 1 mM using p-nitrophenyl glycopyranoside preincubated for 5 mins followed by substrate addition measured after 20 mins by visible absorption spectroscopic method relative to control. Put shortly:
(§1)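 Test compound at 1 mM in well. Mix: 0.01–0.5 units/mL enzyme plus 10 mM p-nitrophenyl glycopyranoside (aqueous solution), buffered to the enzyme's optimal pH. Enzyme and inhibitor preincubated 5 min at rt. Substrate then added and incubated 20 min at 37 °C. Stopped with sodium borate (pH 9.8). p-Nitrophenolate read at 405 nm. Duplicates averaged.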

Experiment [1] concerns the target T1, Beta-galactosidase (Aspergillus oryzae) (UniProt B7VU80).
T1 sequence (whole entry): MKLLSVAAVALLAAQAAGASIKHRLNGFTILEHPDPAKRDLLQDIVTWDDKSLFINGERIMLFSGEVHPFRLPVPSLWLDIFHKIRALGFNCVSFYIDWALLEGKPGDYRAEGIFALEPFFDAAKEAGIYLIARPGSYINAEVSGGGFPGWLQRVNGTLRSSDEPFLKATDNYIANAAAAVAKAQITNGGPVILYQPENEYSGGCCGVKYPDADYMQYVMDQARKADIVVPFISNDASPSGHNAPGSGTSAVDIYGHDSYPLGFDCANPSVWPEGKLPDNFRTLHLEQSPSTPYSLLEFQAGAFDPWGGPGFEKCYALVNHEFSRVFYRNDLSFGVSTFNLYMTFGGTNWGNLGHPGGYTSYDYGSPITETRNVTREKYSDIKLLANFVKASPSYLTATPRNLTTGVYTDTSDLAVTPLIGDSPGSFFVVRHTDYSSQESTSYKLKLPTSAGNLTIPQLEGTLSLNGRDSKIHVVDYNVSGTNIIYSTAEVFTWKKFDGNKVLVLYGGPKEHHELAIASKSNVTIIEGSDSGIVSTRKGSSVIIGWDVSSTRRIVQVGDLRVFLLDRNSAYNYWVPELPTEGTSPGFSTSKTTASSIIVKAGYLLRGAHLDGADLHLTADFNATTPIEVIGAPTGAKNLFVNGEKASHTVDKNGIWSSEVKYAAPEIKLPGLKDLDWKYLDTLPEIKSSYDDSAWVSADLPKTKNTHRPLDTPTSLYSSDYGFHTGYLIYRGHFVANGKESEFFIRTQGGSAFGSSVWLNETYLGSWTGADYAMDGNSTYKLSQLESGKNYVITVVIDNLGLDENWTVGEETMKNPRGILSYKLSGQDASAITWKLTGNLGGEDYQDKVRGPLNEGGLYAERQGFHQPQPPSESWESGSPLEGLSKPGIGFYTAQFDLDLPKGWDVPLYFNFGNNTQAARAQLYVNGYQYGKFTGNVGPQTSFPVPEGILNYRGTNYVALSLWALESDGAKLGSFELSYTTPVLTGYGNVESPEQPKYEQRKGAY
Put plainly: Inhibition of Aspergillus oryzae beta-galactosidase at 1 mM using p-nitrophenyl glycopyranoside preincubated for 5 mins followed by substrate addition measured after 20 mins by visible absorption spectroscopic method relative to control. In short, it runs like this:
as §1

Experiment [2] deals with T2, Alpha-mannosidase (Canavalia ensiformis) (UniProt C0HJB3).
T2 sequence (whole entry): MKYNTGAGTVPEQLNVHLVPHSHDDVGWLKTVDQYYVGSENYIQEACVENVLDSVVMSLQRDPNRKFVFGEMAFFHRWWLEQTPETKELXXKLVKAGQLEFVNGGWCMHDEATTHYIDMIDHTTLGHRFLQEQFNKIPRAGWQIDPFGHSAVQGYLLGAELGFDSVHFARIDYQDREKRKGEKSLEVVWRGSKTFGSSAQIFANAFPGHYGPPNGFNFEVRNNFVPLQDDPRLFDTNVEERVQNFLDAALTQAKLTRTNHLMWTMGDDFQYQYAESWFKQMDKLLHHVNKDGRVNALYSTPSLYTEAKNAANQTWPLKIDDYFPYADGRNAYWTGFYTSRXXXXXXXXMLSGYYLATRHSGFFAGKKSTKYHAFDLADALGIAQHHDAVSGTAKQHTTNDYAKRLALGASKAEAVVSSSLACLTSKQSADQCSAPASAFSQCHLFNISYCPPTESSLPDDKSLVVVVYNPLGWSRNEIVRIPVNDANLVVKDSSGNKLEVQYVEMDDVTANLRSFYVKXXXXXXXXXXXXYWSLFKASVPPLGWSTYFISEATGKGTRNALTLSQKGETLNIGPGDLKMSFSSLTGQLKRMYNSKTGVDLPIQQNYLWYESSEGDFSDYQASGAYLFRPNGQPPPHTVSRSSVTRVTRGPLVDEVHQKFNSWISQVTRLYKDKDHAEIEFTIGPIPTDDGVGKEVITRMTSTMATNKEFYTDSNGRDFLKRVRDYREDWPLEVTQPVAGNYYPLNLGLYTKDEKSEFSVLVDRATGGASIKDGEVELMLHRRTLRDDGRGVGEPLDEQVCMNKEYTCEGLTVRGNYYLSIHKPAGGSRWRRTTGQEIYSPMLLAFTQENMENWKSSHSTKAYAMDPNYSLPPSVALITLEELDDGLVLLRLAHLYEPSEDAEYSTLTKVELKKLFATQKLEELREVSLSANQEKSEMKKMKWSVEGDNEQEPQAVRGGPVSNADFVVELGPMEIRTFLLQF
Put plainly: Inhibition of jack bean alpha-mannosidase at 1 mM using p-nitrophenyl glycopyranoside preincubated for 5 mins followed by substrate addition measured after 20 mins by visible absorption spectroscopic method relative to control. Put shortly: as §1

Experiment [3] is described as follows: Inhibition of bovine kidney alpha-L-fucosidase using p-nitrophenyl glycopyranoside preincubated for 5 mins followed by substrate addition measured after 20 mins by visible absorption spectroscopic method. On the set-up: species or system Bos taurus.
For another experiment, the system named is Oryza sativa. Put plainly: Inhibition of rice alpha-glucosidase at 1 mM using p-nitrophenyl glycopyranoside preincubated for 5 mins followed by substrate addition measured after 20 mins by visible absorption spectroscopic method relative to control. In short, it runs like this:
as §1

The test system of another experiment is Aspergillus niger. Put plainly: Inhibition of Aspergillus niger amyloglucosidase at 1 mM using p-nitrophenyl glycopyranoside preincubated for 5 mins followed by substrate addition measured after 20 mins by visible absorption spectroscopic method relative to control. Put shortly:
as §1

Another experiment deals with Canavalia ensiformis. Put plainly: Inhibition of jack bean beta-N-acetylglucosaminidase at 1 mM using p-nitrophenyl glycopyranoside preincubated for 5 mins followed by substrate addition measured after 20 mins by visible absorption spectroscopic method relative to control. Put shortly: as §1
The target of experiment [4] is Alpha-galactosidase (Coffea arabica) (UniProt Q42656). Put plainly: Inhibition of coffee beans alpha-galactosidase at 1 mM using p-nitrophenyl glycopyranoside preincubated for 5 mins followed by substrate addition measured after 20 mins by visible absorption spectroscopic method relative to control. In short, it runs like this: as §1
Chain of Alpha-galactosidase (Coffea arabica) (Q42656 16-378 limits assumed): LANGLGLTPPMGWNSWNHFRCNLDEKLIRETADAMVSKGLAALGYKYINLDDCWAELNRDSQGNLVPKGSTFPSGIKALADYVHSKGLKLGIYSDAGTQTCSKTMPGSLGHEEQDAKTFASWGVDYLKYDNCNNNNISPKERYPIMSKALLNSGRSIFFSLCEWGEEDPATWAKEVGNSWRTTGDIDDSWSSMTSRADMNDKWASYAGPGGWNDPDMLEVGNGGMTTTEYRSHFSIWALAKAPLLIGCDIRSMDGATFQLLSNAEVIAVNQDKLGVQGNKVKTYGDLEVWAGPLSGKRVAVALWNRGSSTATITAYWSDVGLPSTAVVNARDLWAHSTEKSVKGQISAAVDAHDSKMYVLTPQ
Experiment [5] concerns the target Beta-galactosidase (Escherichia coli) (UniProt Q8VNN2). Put plainly: Inhibition of Escherichia coli beta-galactosidase at 1 mM using p-nitrophenyl glycopyranoside preincubated for 5 mins followed by substrate addition measured after 20 mins by visible absorption spectroscopic method relative to control. Put shortly:
as §1

In another experiment the test system is Saccharomyces cerevisiae. Put plainly: Inhibition of yeast alpha glucosidase at 1 mM using p-nitrophenyl glycopyranoside preincubated for 5 mins followed by substrate addition measured after 20 mins by visible absorption spectroscopic method relative to control. Put shortly:
as §1

The subject of the next experiment is Prunus dulcis. Put plainly: Inhibition of almond beta-glucosidase at 1 mM using p-nitrophenyl glycopyranoside preincubated for 5 mins followed by substrate addition measured after 20 mins by visible absorption spectroscopic method relative to control. In short, it runs like this:
as §1

Another experiment relates to Cornu aspersum. Put plainly: Inhibition of snail beta-mannosidase at 1 mM using p-nitrophenyl glycopyranoside preincubated for 5 mins followed by substrate addition measured after 20 mins by visible absorption spectroscopic method relative to control. In short, it runs like this:
as §1

Calls of active or inactive are those of the source. No cut-off for these calls is given here.

A word on the inhibition: it is the percentage by which the read-out fell short of the control. The IC50 is the concentration that inhibits the measured activity by half. The low end stands for inhibition by little substance, the high end for a need for much substance.

Chain of Beta-galactosidase (Escherichia coli) (Q8VNN2 whole entry, looked up): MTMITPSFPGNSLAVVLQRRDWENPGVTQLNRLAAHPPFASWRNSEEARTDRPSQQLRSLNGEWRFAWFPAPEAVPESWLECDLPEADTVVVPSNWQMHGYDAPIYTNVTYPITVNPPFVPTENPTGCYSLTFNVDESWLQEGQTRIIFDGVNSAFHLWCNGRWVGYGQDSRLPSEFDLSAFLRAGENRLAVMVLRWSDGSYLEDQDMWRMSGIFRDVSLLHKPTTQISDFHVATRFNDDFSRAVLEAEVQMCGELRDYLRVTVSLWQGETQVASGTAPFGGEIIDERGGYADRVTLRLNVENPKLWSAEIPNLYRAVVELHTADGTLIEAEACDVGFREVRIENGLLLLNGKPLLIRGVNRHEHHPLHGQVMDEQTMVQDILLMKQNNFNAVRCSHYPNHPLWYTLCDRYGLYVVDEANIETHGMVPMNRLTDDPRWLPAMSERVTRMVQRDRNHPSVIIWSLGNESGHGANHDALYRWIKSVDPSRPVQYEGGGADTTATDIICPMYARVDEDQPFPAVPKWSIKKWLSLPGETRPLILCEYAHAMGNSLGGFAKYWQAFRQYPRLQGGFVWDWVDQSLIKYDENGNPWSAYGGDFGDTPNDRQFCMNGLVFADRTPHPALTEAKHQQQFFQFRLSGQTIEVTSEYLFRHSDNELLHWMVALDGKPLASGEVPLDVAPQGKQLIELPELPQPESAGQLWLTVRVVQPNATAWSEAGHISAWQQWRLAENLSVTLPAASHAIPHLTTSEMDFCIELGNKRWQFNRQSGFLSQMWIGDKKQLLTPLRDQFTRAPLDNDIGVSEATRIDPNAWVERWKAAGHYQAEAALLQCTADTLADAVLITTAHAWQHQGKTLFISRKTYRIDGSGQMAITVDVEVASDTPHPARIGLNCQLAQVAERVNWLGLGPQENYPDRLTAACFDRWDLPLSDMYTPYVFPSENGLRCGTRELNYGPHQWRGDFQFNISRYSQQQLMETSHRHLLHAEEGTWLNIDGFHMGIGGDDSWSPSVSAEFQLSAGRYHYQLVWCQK

As to `O[C@@H]1[C@H](O)CN[C@@H]1c1cn(Cc2ccccc2)nn1`, the inhibition in the experiment listed under Bos taurus is 84%. For the same molecule, the inhibition result (in [1]; in experiment [2]; in the experiment on Oryza sativa; in the experiment on Aspergillus niger; in the experiment on Canavalia ensiformis; in experiment [4]) was “inactive” each time. Besides, the inhibition result (in [5]; with Saccharomyces cerevisiae; with Prunus dulcis; in the experiment with Cornu aspersum) was “inactive” in each case. In experiment [3], this molecule yielded an IC50 of 168 µM.
